Measured values as given in ChEMBL document CHEMBL1212911, “Identification of potent and selective amidobipyridyl inhibitors of protein kinase D” (J Med Chem, 2010).
Active and inactive are the calls of the source. The rule behind the calls is not given here.

Key:
[1] = Clearance in Sprague-Dawley rat at 2 mg/kg, iv and 5 mg/kg, po; format: ADME, organism-based; details: in vivo
In short: (§1)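 Rats dosed iv 2 mg/kg (n = 2) or po 5 mg/kg (n = 3) in 10% NMP, 10% Cremophor, 80% pH 4.63 buffer. PK parameters derived from iv dosing, reported as mean ± SD.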

[2] = Inhibition of PKC-mediated phosphorylation of Ser744/748
[3] = target: Protein kinase C delta type (Homo sapiens) (UniProt Q05655); test: Inhibition of human PKCdelta; details: concentration not given here
In short: (§2)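 Selectivity screen run externally (Invitrogen SelectScreen). Percent inhibition measured at 1 μM compound, mean of 2 measurements.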

Rattus norvegicus [4] = test: Antihypertensive activity in thoracic aortic banded Sprague-Dawley rat assessed as inhibition of cardia hypertrophy at 5 mg/kg, sc; format: functional, organism-based; parameters: dose 5 mg/kg; details: Aorta
In short: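 Rats fitted with an aortic occlusion cuff or given sham surgery. Dosed 5 mg/kg/day sc in acidified captisol, or vehicle, for 2 weeks. End-point cardiac performance assessed by ultrasound and hemodynamics by direct catheterization.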

Rattus norvegicus [5] = test: Ex vivo inhibition of PKD in PBMC isolated from Dahl salt-sensitive sc dosed rat assessed as inhibition of PMA-induced HDAC phosphorylation
[6] = target: T1, Protein kinase C epsilon type (Homo sapiens) (UniProt Q02156); test: Inhibition of PKCepsilon; details: concentration not given here
T1 sequence (whole entry): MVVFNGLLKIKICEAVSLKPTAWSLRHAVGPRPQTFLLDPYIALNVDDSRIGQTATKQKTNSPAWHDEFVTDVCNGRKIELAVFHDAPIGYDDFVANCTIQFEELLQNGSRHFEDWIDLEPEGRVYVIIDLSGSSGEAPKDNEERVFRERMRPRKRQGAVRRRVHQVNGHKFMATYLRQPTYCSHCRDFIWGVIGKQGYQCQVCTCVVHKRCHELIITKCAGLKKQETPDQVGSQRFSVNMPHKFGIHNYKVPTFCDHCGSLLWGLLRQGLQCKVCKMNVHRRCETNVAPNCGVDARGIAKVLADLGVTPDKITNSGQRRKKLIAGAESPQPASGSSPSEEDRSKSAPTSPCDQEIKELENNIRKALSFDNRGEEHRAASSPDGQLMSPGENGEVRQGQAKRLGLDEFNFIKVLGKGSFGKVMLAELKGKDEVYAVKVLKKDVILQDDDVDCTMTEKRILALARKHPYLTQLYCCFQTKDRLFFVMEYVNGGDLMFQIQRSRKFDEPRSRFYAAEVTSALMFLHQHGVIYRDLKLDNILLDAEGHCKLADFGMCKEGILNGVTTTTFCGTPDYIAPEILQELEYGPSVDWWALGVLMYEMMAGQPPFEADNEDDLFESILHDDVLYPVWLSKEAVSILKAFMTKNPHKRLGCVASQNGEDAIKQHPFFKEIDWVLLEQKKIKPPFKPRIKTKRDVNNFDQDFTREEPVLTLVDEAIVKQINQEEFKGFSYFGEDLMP

[7] = target: Serine/threonine-protein kinase MARK2 (Homo sapiens) (UniProt Q7KZI7); test: Inhibition of human MARK2; details: concentration not given here; in short: as §2
[8] = target: Beta-1 adrenergic receptor (Homo sapiens, UniProt P08588); test: Inhibition of beta-1 adrenoceptor
[9] = target: T2, Serine/threonine-protein kinase D1 (Homo sapiens) (UniProt Q15139); test: Inhibition of PKD1 autophosphorylation at 1 uM
T2 sequence (whole entry): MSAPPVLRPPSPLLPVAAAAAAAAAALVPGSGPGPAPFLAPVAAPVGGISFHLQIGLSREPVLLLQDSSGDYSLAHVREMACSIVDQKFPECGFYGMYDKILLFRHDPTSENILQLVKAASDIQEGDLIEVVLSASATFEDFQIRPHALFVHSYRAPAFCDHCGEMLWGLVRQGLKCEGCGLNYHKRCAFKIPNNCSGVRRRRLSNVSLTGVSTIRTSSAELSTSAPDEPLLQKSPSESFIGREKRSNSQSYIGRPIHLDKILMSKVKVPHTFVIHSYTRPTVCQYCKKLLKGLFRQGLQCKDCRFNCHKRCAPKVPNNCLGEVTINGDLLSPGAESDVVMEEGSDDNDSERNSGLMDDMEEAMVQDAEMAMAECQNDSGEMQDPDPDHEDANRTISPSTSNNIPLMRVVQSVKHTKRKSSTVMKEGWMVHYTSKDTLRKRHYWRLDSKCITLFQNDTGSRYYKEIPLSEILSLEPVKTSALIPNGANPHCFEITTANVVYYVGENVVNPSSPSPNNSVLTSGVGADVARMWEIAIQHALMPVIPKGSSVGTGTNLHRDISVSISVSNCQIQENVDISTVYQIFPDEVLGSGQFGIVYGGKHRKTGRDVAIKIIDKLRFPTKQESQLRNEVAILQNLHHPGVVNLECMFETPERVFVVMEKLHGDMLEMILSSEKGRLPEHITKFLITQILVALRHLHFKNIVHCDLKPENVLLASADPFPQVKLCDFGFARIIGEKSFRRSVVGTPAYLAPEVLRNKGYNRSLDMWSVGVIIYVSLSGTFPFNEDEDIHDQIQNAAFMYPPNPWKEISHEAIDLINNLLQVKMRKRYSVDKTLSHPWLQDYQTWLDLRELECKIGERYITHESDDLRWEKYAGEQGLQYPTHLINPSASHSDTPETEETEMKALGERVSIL

[10] = Inhibition of alpha1 adrenoceptor
[11] = Half life in rats after 2 mg/kg intravenous dose; format: ADME, organism-based; parameters: dose 2 mg/kg, route intravenous; details: Sprague-Dawley, rat, in vivo; in short: as §1
[12] = Volume of distribution at steady state in Sprague-Dawley rat at 2 mg/kg, iv and 5 mg/kg, po; format: ADME, organism-based; details: in vivo, read-out: Vdss; in short: as §1
Rattus norvegicus [13] = species: Rattus norvegicus; test: Inhibition of PMA-induced PKD autophosphorylation in Dahl salt-sensitive rat PBMC
In short: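 Male Dahl salt-sensitive rats, 6–7 weeks old, were switched from a 0.49% to an 8.0% NaCl diet for 2 weeks. Dosing was daily sc (1.0 mL/kg) with vehicle (10% 1 N HCl/90% of 10% captisol, pH 4.6 buffer) or 0.5, 1.5 or 5 mg/kg compound. On day 14, PBMCs were isolated and stimulated with PMA. The read-out was PKD Ser916 autophosphorylation.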

[14] = target: G protein-coupled receptor kinase 5 (Homo sapiens) (UniProt P34947); test: Inhibition of human GRK5; details: concentration not given here; in short: as §2
[15] = target: Calcium/calmodulin-dependent protein kinase type II subunit delta (Homo sapiens) (UniProt Q13557); test: Inhibition of human CaMK2delta; details: concentration not given here; in short: as §2
[16] = target: Calcium/calmodulin-dependent protein kinase type 1D (Homo sapiens) (UniProt Q8IU85); test: Inhibition of CaMK1delta; details: concentration not given here; in short: as §2
Plasma = test: Drug level in Dahl salt-sensitive rat plasma at 5 mg/kg, sc qd; details: in vivo

Sequence of Beta-1 adrenergic receptor (P08588 whole entry): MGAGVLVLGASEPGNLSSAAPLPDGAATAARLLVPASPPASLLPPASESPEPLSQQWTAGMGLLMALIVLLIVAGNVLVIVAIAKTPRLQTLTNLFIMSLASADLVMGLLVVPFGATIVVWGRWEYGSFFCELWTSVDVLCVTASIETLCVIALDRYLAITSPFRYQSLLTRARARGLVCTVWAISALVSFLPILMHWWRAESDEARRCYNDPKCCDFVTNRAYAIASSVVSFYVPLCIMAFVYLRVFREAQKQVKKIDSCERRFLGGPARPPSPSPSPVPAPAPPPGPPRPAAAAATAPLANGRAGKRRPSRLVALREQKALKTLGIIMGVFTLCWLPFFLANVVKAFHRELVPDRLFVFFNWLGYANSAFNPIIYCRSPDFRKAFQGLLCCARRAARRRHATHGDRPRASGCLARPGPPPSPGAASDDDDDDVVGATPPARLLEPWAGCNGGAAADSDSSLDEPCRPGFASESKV
Sequence of Calcium/calmodulin-dependent protein kinase type II subunit delta (Homo sapiens) (Q13557 whole entry): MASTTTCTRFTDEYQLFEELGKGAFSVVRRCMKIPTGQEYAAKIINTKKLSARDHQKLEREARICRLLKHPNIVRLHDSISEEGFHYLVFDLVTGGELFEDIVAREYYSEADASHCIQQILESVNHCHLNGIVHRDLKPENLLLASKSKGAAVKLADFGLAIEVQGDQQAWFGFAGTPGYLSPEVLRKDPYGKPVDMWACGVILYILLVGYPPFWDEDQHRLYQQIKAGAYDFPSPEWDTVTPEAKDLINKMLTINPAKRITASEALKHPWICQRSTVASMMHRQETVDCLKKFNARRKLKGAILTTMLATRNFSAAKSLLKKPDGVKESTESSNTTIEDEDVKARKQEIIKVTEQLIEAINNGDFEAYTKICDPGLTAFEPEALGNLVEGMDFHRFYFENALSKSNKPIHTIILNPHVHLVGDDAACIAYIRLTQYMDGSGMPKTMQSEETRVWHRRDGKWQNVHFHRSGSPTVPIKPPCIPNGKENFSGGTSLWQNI
Sequence of Calcium/calmodulin-dependent protein kinase type 1D (Homo sapiens) (Q8IU85 whole entry, looked up): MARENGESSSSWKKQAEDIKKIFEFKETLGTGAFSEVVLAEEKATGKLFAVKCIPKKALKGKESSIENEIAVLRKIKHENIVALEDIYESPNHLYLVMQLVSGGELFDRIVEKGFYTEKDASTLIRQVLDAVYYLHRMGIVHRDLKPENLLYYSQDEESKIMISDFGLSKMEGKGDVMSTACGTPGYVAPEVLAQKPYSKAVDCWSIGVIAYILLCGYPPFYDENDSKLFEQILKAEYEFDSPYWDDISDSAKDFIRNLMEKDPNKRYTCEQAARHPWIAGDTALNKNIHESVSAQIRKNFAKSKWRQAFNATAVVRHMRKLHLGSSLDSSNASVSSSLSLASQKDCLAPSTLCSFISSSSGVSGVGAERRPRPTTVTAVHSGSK
Sequence of Protein kinase C delta type (Homo sapiens) (Q05655 whole entry, looked up): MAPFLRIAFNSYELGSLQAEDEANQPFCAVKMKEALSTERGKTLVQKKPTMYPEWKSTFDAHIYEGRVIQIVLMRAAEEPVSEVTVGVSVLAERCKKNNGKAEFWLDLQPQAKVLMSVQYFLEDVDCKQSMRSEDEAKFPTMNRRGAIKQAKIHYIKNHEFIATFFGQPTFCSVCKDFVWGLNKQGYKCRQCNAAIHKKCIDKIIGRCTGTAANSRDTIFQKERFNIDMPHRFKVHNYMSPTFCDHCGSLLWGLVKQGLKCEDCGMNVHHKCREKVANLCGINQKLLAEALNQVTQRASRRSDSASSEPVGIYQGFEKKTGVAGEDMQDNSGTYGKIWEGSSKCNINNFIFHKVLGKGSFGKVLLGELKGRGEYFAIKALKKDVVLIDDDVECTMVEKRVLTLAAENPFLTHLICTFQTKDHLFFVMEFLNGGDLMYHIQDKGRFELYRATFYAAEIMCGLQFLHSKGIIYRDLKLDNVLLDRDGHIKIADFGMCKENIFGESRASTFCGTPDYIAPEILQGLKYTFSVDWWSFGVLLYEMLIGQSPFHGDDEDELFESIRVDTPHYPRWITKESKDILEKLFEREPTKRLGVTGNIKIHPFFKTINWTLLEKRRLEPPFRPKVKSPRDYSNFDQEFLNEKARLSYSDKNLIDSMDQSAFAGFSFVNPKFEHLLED
Sequence of G protein-coupled receptor kinase 5 (Homo sapiens) (P34947 whole entry, looked up): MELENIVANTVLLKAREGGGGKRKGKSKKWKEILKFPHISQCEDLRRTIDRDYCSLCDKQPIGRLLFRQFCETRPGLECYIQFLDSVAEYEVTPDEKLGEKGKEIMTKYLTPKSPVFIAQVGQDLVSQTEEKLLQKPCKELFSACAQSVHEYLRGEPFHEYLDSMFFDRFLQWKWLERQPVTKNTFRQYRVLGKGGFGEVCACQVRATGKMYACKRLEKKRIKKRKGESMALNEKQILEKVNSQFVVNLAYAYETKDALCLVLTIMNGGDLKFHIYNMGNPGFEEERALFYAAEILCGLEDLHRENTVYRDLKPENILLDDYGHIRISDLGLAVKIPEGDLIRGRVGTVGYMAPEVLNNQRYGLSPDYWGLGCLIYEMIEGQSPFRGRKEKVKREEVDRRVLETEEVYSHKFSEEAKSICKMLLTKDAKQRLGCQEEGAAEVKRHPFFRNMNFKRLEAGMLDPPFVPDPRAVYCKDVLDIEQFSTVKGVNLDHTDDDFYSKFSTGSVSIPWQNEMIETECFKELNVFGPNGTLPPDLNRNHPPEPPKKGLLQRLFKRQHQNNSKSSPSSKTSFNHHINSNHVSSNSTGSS
Sequence of Serine/threonine-protein kinase MARK2 (Homo sapiens) (Q7KZI7 whole entry): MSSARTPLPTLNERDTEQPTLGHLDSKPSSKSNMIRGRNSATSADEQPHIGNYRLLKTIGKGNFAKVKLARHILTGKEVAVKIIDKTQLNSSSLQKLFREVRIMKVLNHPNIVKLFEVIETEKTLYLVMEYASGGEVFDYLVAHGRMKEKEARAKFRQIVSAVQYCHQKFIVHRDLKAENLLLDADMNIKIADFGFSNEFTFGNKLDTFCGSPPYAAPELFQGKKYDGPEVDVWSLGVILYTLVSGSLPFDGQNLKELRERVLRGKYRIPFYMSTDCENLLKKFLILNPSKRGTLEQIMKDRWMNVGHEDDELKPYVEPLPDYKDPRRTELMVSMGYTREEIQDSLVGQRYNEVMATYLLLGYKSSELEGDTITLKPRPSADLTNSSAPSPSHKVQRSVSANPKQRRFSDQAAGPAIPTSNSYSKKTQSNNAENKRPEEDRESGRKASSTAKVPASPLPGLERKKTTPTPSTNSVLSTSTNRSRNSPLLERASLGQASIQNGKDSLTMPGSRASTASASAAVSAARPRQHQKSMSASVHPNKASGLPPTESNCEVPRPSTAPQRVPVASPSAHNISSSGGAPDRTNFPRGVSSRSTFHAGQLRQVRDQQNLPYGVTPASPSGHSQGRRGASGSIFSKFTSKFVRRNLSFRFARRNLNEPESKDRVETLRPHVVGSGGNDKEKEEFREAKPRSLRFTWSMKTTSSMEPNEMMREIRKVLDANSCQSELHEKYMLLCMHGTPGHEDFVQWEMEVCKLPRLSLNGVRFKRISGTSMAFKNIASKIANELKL

clearance [1]: 5.82 L/h/kg
inhibition [2]: inactive
inhibition [3]: 22%
inhibition [6]: -3%
inhibition [7]: 27%
IC50 [8]: 8.3 µM
inhibition [9]: Active
IC50 [10]: 3 µM
half-life [11]: 3.8 h
Vd [12]: 22 L/kg
inhibition (Rattus norvegicus [13]): inactive
inhibition [14]: 2%
inhibition [15]: 26%
inhibition [16]: 6%
concentration (Plasma): 0.23 µM
Structure (SMILES): NC(=O)c1cc(-c2ccnc(NC3CCCCC3)c2)nc(N2CCNCC2)c1
inhibition (Rattus norvegicus [4]): inactive
Activity (Rattus norvegicus [5]): Active
